SUMO Mot1 rescue = yeast Mot1-301 growth rescue at high temperature, primary screen, SUMOylation pathway inhibitor project, S. cerevisiae, ATP luminescence, 38.5C; 1% of 320,000 active; S. cerevisiae Mot1-301 growth rescue; percent above DMSO median, 100 means doubled; growth rescue, % at 18.8 µM; AID 2716, 2010;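 active means every valid replicate shows activation above 250% relative to neutral control wells; inactive means the rest, any valid replicate at or below 250%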;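 further: OY570 slx delta 5 strain wells were the positive control but not used for scaling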
ARFGAP1 inhibitor = inhibitors of rat ARFGAP1 GAP activity, primary screen, biochemical, fluorescence polarization, GDP tracer; Arfgap1-stimulated ARF1 GTP hydrolysis, GDP FP detection; inhibition, % at 16.5 µM; 0.26% of 360,000 active; ADP-ribosylation factor GTPase-activating protein 1 (Rattus norvegicus), Q62848;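 active means inhibition above a per-plate limit, mean inhibition of low control wells plus 3 SD, cut at about 25% in these data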;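 further: 0% = DMSO wells with enzyme and 100% = wells lacking Arfgap1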
Target sequence (Q62848 1-136 limits assumed): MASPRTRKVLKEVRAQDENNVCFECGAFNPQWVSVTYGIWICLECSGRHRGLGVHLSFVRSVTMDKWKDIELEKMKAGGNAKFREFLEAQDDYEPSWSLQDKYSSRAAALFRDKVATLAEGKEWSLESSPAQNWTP
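material = rat Arfgap1 catalytic domain, aa 1-136 | also added = human ARF1(Δ1-17)-GTP substrate | compound dosing = one concentration, 16.5 µM, DMSO 1.26% | times = GTP hydrolysis reaction 2 h at 25 °C | measured by = FP, GDP Alexa 633 tracer displaced from anti-GDP antibody, 620/688 nm | evaluation = percent inhibition of Arfgap1-stimulated GTP hydrolysis | replication = single well per compound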
APOBEC3A inh = APOBEC3A ssDNA deaminase inhibitors, primary screen, selectivity assay for APOBEC3G inhibitor project, biochemical, FAM/TAMRA oligo cleavage fluorescence; AID 493011, 2011; recombinant A3A, FAM/TAMRA ssDNA deamination fluorescence; 0.41% of 330,000 active; inhibition, % at 20 µM;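 active means at least 40% inhibition at 20 µM here, with at most 30% in a related deaminase screen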;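 further: plate controls were A3A with DMSO for no effect and wells lacking A3A enzyme for full effect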
ASAP1 inh = inhibitors of human ASAP1 ArfGAP activity, primary screen, biochemical, fluorescence polarization; Arf-GAP with SH3 domain, ANK repeat and PH domain-containing protein 1 (Homo sapiens), …; ASAP1-stimulated ARF1 GTP hydrolysis, GDP FP detection; inhibition, % at 16.5 µM; 0.19% of 360,000 active; AID 624377, 2012; in the data active means inhibition above about 25%;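 further: 0% = vehicle with enzyme and substrate and 100% = no enzyme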
A3G deaminase = APOBEC3G DNA deaminase inhibitors, primary screen, biochemical, fluorescence, single-stranded DNA substrate, uHTS; DNA dC->dU-editing enzyme APOBEC-3G (Homo sapiens), Q9HC16; recombinant A3G, ssDNA deamination FAM/TAMRA fluorescence; inhibition, % at 20 µM; 0.28% of 330,000 active;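 active means inhibition of at least 40% at 20 µM, with no more than 30% in the related APOBEC3A deaminase screen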;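 further: plate controls were DMSO wells with A3G for no effect and wells lacking A3G enzyme for full effect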
Target sequence (Q9HC16 whole entry, looked up): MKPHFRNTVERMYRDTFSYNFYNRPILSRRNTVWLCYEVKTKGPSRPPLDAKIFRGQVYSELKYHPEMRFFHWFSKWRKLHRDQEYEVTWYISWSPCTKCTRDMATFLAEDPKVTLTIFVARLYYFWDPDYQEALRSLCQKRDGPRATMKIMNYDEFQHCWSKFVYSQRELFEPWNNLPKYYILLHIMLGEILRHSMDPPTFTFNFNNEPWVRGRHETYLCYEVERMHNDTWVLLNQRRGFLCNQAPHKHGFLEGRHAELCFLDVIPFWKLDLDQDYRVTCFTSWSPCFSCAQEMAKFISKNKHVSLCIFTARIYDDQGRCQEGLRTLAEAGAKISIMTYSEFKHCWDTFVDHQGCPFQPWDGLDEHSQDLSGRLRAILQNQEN
Statin myotox sup = suppressors of statin myotoxicity in C2C12 myotubes, primary screen, cell-based, single point, plate reader. AID 602340, 2012. C2C12 myotubes + simvastatin, ATP luminescence, 48 h; scaled: DMSO 0, geranylgeraniol control 100. 0.78% of 330,000 active. rescue of ATP level, % at 7.49 µM;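 active means mean ATP rescue above about 67%, or every replicate alone reaching that limit, limit read from the data, passing the limit was not always enough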;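 further: myotubes were challenged with 10 µM simvastatin during compound exposure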
The depositor's hits bear a star; . = not tested or not shown. Rows were chosen to be rich in hits. Some 2.1% of all compounds tested hit in one or more screens of this group.

SMILES	SUMO Mot1 rescue	ARFGAP1 inhibitor	APOBEC3A inh	ASAP1 inh	A3G deaminase	Statin myotox sup
CN1CCN(C(=O)C[C@H]2C=C[C@H](NC(=O)Nc3ccccc3F)[C@@H](CO)O2)CC1	.	.	.	.	.	-5
O=C(C[C@H]1CC[C@@H](NC(=O)Nc2ccc3c(c2)OCO3)[C@H](CO)O1)NCc1ccccc1	.	.	.	.	.	-5
O=C(O)c1c[nH]c2ccc(S(=O)(=O)N3CCN(c4ccc(F)cc4)CC3)cc2c1=O	4	8	4	3	-3	-19
CCN1/C(=C/C(C)=O)Sc2ccc(OC)cc21	9	0	-3	13	-3	.
CC(=O)c1ccc(N/N=C2/CCCNC2=O)cc1	3	-8	9	1	20	.
CC1(C)C(=O)Nc2ccccc2N1C(=O)CN1C(=O)c2ccccc2C1=O	12	-2	-4	5	-5	.
Cc1cccc(C)c1-n1c(C)cc(/C=N\Nc2ccc([N+](=O)[O-])cn2)c1C	88	6	21	8	3	163*
Cc1noc(C)c1NC(=O)N(C)C[C@H]1Oc2ccc(NS(=O)(=O)c3c(C)noc3C)cc2CC(=O)N([C@@H](C)CO)C[C@@H]1C	.	.	.	.	.	-26
COc1ccccc1NC(=O)Nc1ccc2c(c1)C(=O)N(C)C[C@@H](OC)[C@H](C)CN(C)[C@H](C)CO2	.	.	.	.	.	-13
O=Nc1c(O)c2ccccc2c2ccccc12	664*	-5	.	5	.	-25
O=C(Nc1ccc(N2CCOCC2)c(Cl)c1)c1cccnc1	40	3	-4	-5	-9	92*
Cc1cc(NC(=O)c2ccc(F)cc2F)n(-c2nc3ccccc3[nH]2)n1	-15	.	-6	.	-3	-20
CC(C)CN(C(=O)CCC(=O)OCC(=O)N(C)c1ccccc1)c1c(N)n(CC(C)C)c(=O)[nH]c1=O	515*	6	0	-16	-4	11
C[C@@H](NC(=O)C[C@H]1C[C@@H]2c3cc(NC(=O)Nc4ccccc4F)ccc3O[C@@H]2[C@@H](CO)O1)c1ccccc1	.	.	.	.	.	1
COc1ccc(Cl)cc1C(=O)NCCN1CCOCC1	14	11	0	-20	4	4
CS(=O)(=O)N(CC(=O)NCc1ccco1)c1ccc(OCc2ccccc2)cc1	-1	-9	3	6	-1	123*
CCCCc1ccc(S(=O)(=O)NCCc2ccncc2)cc1	3	0	2	12	-2	126*
COC(=O)c1cc(=O)n(CCc2ccccc2F)c(=Nc2ccc(F)c(Cl)c2)s1	-3	12	0	-4	-1	110*
N#C/C(C(=O)NCc1ccco1)=C1/SC(Cc2ccc(F)cc2)C(=O)N1c1ccccc1 (stereo not given)	6	7	3	20	-3	87*
C[C@@H]1CN([C@H](C)CO)C(=O)c2c(c3ccccc3n2C)-c2ccccc2CO[C@@H]1CN(C)C(=O)C1CC1	.	.	.	.	.	7
Cc1ccc(S(=O)(=O)Nc2ccc3c(c2)CC(=O)N([C@@H](C)CO)C[C@@H](C)[C@H](CN(C)Cc2ccc(Cl)c(Cl)c2)O3)cc1	.	.	.	.	.	74*
CN(C)C(=O)c1ccc(-c2cccc(-c3nc(C(=O)NC4CCCC4)cc4c3[C@H](CCO)N([S@@](=O)C(C)(C)C)C4)c2)cc1	.	.	.	.	.	8
Cn1c(=O)c(=O)n(C)c2cc(N3CCOCC3)c(NS(=O)(=O)c3ccc([N+](=O)[O-])cc3)cc21	1	-8	-4	-3	-1	109*
Oc1ccc(Br)cc1-c1cc(-c2ccccc2)n[nH]1	233	21	0	12	-1	.
Cn1cnnc1SCc1cccc(Br)c1	264*	2	4	3	-2	4
SMILES	SUMO Mot1 rescue	ARFGAP1 inhibitor	APOBEC3A inh	ASAP1 inh	A3G deaminase	Statin myotox sup
CCCCCC1C/C(=N\O)C=C(C)C1C(=O)OC (stereo not given)	309*	12	0	-3	-1	.
CCC(=O)N(C)C[C@H]1Oc2cc(-c3ccc(F)cc3)ccc2S(=O)(=O)N([C@H](C)CO)C[C@H]1C	.	.	.	.	.	1
Cc1cccc(N/N=C2/COC(C)(C)CC2=O)c1	53	5	-2	0	-3	9
c1ccc(C(c2ccccc2)N2CCN(Cc3nnnn3C3CCCC3)CC2)cc1	-16	0	-3	4	-5	77*
Cc1ccc(CSCC(=O)N2CCOCC2)cc1	3	3	-3	-8	-4	104*
O=C(NCCCN1CCN(c2ccccc2F)CC1)C1CC(=O)N(C2CCCC2)C1 (stereo not given)	0	8	1	10	-5	125*
C[C@@H]1CN([C@@H](C)CO)C(=O)c2cc(NC(=O)NC3CCCCC3)ccc2O[C@@H](C)CCCCO[C@H]1CN(C)C(=O)c1ccccc1	.	.	.	.	.	85*
C[C@H](CO)N1C[C@H](C)[C@H](CN(C)C(=O)Nc2cccc3ccccc23)Oc2c(NC(=O)c3nc4ccccc4s3)cccc2C1=O	.	.	.	.	.	-23
O=C(/C=C/c1c(F)cccc1Cl)c1ccc(F)cc1	-15	-6	-2	11	-5	129*
Cc1noc(C)c1S(=O)(=O)N(C)C[C@H]1Oc2ccc(NC(=O)NC3CCCCC3)cc2CC(=O)N([C@@H](C)CO)C[C@@H]1C	.	.	.	.	.	7
COc1ccc(CNC(=O)COC(=O)c2cc(-c3ccc(Cl)s3)nc3ccccc23)cc1	276*	6	-4	-8	-9	5
NC(=O)CCc1c[nH]c2ccccc12	4	-2	-4	11	-3	109*
CCCc1nnc(NC(=O)COc2ccc3c(c2)OCO3)s1	8	6	-4	-7	-13	2
COCC(=O)Nc1ccc2c(c1)OC[C@@H](C)N(C(=O)c1ccccn1)C[C@@H](C)[C@H](OC)CN(C)C2=O	.	.	.	.	.	10
CCC(C)c1ccc(O)c(NC(=O)c2cccnc2)c1 (stereo not given)	390*	-9	-5	8	-3	-4
CCNC(=O)[C@@H]1[C@@H](CO)[C@@H]2Cn3c(ccc(-c4cccnc4)c3=O)[C@H]1N2Cc1ccccc1	.	.	.	.	.	19
COc1ccc(CN(C)C[C@@H]2OCCCC[C@H](C)Oc3ccc(NC(=O)Nc4ccc(F)cc4)cc3C(=O)N([C@@H](C)CO)C[C@H]2C)cc1	.	.	.	.	.	-166
NS(=O)(=O)c1cccc(NC(=O)CSc2ncnc3ccccc23)c1	.	9	5	7	-2	14
COC(=O)c1scc(C)c1NC(=O)c1ccc(Cl)cc1	-4	.	-3	.	-7	12
C[C@H](CO)N1C[C@H](C)[C@H](CN(C)C(=O)Nc2cccc3ccccc23)Oc2ccc(NS(=O)(=O)c3ccc(Cl)cc3)cc2CC1=O	.	.	.	.	.	16

From PubChem
